Source: ChEMBL document CHEMBL4261600 (Eur J Med Chem, 2018)

What was measured:
[1] = molecular target: Homeodomain-interacting protein kinase 3 (Homo sapiens) (UniProt Q9H422); assay: Binding affinity to wild-type human partial length HIPK3 (M153 to N562 residues) expressed in mammalian expression system assessed as remaining unbound target protein level at 1000 nM by Kinomescan method relative to control
Procedure, shortened: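 KINOMEscan binding panel of 468 kinases/mutants. Inhibitor was tested at a single concentration of 1 μM. Binding is reported as percent of control, defined relative to a DMSO control.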

[2] = molecular target: Calcium/calmodulin-dependent protein kinase type 1G (Homo sapiens) (UniProt Q96NX5); assay: Binding affinity to wild-type human partial length CAMK1G (M1 to A342 residues) expressed in bacterial expression system assessed as remaining unbound target protein level at 1000 nM by Kinomescan method relative to control
Procedure, shortened: (§1)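 KINOMEscan competition binding profile across a panel of 468 kinases and mutants, with the inhibitor tested at a single concentration of 1 μM. Binding is reported as percent of control, meaning signal relative to a DMSO control.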

[3] = molecular target: Receptor tyrosine-protein kinase erbB-2 (Homo sapiens) (UniProt P04626); assay: Binding affinity to wild-type human partial length ERBB2 (K646 to V1225 residues) expressed in mammalian expression system assessed as remaining unbound target protein level at 1000 nM by Kinomescan method relative to control
[4] = molecular target: Serine/threonine-protein kinase N1 (Homo sapiens) (UniProt Q16512); assay: Binding affinity to wild-type human partial length PKN1 (E598 to C948 residues) expressed in bacterial expression system assessed as remaining unbound target protein level at 1000 nM by Kinomescan method relative to control
Sequence of Serine/threonine-protein kinase N1 (Homo sapiens) (Q16512 2-942 limits assumed): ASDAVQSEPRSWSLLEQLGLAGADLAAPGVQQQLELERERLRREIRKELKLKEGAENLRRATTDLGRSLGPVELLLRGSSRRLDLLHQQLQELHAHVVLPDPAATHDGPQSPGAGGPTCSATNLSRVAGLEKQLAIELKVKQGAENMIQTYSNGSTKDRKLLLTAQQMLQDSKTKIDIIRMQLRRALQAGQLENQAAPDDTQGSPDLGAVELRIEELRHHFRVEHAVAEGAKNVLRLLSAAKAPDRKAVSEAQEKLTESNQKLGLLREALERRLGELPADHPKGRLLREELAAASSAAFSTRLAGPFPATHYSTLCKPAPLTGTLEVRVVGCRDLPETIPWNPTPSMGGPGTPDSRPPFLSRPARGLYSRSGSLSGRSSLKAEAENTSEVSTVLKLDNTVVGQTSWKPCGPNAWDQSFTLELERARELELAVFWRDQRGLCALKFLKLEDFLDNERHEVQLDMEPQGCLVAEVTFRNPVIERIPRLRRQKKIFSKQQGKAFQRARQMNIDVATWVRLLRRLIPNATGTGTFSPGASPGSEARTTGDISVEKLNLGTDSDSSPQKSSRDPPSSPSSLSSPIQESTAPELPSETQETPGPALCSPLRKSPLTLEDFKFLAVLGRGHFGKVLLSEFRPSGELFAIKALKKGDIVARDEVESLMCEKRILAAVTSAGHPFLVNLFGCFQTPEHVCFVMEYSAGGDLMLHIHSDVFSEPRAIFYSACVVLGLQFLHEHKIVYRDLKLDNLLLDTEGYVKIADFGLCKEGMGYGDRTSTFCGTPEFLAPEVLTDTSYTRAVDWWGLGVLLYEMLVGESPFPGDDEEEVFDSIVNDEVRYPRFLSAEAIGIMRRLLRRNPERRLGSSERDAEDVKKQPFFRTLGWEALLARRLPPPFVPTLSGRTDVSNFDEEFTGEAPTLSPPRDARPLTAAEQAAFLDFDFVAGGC

[5] = tested on: Tyrosine-protein kinase ABL1 (Homo sapiens), P00519 [H396P]; assay: Binding affinity to human phosphorylated ABL1 H396P mutant (S229 to K512 residues) expressed in mammalian expression system assessed as remaining unbound target protein level at 1000 nM by Kinomescan method relative to control
Procedure, shortened: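 Single-point competition binding screen across a panel of 468 kinases and mutants, with the inhibitor at 1 μM. Binding is read out as percent of a DMSO control, and targets below 1 percent control were classed as strong binders.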

[6] = Apparent volume of distribution in mouse at 3 mg/kg, iv by LC-MS/MS analysis; format: ADME, organism-based; details: in vivo, read-out: Vz
Procedure, shortened: (§2)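 Non-compartmental PK. Male SD rats 190-210 g, mice and beagle dogs acclimatized one week, fasted 12 h with water, split into iv and po groups (mice 48, rats 6, dogs 6). iv 3/3/2 mg/kg (mice/rats/dogs); po 10/20/10 mg/kg; vehicle DMSO in 5% glucose water. Blood at 2 or 5 to 720 min; plasma protein-precipitated with methanol, caffeine internal standard, LC-MS/MS.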

[7] = molecular target: Mitogen-activated protein kinase 8 (Homo sapiens) (UniProt P45983); assay: Binding affinity to wild-type human full length JNK1 (M1 to Q384 residues) expressed in mammalian expression system assessed as remaining unbound target protein level at 1000 nM by Kinomescan method relative to control; procedure, shortened: as §1
Sequence of Mitogen-activated protein kinase 8 (Homo sapiens) (P45983 whole entry, the tested form may be a part): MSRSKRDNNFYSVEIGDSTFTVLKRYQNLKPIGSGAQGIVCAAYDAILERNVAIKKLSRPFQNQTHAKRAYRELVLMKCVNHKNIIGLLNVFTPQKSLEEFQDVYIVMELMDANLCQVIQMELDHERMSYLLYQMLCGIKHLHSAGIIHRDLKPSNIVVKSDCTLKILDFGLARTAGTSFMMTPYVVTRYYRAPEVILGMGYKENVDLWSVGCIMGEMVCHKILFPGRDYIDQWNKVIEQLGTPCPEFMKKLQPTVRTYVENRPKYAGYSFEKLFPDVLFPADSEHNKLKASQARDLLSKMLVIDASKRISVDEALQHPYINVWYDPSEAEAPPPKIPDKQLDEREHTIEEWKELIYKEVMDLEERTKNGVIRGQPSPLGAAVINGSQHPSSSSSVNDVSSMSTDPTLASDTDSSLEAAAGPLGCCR

[8] = Tmax in Sprague-Dawley rat at 3 mg/kg, iv by LC-MS/MS analysis; format: ADME, organism-based; details: in vivo
[9] = molecular target: Phosphatidylinositol 4-phosphate 3-kinase C2 domain-containing subunit beta (Homo sapiens) (UniProt O00750); assay: Binding affinity to wild-type human partial length PIK3C2B (M1 to L1634 residues) expressed in mammalian expression system assessed as remaining unbound target protein level at 1000 nM by Kinomescan method relative to control
Sequence of Phosphatidylinositol 4-phosphate 3-kinase C2 domain-containing subunit beta (Homo sapiens) (O00750 whole entry, the tested form may be a part): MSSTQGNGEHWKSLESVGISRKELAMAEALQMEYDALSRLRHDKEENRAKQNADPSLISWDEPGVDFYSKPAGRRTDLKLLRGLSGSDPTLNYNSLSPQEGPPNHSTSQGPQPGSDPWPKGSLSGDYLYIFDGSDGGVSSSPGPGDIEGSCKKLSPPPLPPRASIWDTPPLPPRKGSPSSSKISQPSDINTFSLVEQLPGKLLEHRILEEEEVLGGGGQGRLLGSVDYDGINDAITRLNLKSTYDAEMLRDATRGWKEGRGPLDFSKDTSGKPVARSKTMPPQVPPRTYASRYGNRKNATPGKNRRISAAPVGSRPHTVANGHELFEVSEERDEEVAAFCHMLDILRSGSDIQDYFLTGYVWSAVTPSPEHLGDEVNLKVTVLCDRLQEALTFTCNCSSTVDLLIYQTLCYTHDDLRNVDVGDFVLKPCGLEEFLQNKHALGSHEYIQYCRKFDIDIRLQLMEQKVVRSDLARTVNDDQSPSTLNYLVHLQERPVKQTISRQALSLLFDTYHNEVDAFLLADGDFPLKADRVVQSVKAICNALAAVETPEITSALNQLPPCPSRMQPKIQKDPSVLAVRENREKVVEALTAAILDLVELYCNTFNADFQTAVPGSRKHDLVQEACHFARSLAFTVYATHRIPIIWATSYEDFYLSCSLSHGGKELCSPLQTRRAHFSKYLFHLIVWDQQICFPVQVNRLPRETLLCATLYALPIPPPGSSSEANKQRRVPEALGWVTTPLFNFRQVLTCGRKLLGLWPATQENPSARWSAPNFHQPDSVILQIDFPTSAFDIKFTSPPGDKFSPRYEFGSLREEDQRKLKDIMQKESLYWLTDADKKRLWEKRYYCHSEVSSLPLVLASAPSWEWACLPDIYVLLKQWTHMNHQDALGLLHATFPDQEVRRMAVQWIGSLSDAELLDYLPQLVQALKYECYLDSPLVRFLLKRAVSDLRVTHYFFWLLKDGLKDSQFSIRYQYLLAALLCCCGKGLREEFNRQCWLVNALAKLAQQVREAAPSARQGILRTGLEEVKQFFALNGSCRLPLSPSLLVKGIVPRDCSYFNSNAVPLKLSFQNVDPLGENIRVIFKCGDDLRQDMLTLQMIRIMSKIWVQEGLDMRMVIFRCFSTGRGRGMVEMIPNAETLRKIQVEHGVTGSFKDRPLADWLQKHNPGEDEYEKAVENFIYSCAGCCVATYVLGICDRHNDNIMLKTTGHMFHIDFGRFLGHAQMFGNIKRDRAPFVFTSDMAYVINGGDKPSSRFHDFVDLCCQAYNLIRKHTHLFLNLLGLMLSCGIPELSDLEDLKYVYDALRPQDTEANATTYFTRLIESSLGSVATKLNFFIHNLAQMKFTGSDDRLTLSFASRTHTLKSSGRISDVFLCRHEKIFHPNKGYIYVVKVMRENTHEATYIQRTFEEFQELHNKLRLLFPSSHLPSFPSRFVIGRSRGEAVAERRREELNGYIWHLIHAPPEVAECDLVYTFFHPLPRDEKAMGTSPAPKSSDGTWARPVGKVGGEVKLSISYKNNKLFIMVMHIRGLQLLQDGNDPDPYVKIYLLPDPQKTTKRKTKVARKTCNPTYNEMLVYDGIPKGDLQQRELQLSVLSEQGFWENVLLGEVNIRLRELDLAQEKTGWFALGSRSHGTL

[10] = molecular target: Beta-adrenergic receptor kinase 1 (Homo sapiens) (UniProt P25098); assay: Binding affinity to wild-type human full length GRK2 (M1 to L689 residues) expressed in mammalian expression system assessed as remaining unbound target protein level at 1000 nM by Kinomescan method relative to control; procedure, shortened: as §1
[11] = molecular target: Serine/threonine-protein kinase pim-3 (Homo sapiens) (UniProt Q86V86); assay: Binding affinity to wild-type human partial length PIM3 (G16 to A317 residues) expressed in bacterial expression system assessed as remaining unbound target protein level at 1000 nM by Kinomescan method relative to control
[12] = MRT (0 to t) in mouse at 3 mg/kg, iv by LC-MS/MS analysis; format: ADME, organism-based; details: in vivo
[13] = molecular target: Non-receptor tyrosine-protein kinase TYK2 (Homo sapiens) (UniProt P29597); assay: Binding affinity to wild-type human partial length TYK2 JH1 catalytic domain (V877 to C1187 residues) expressed in mammalian expression system assessed as remaining unbound target protein level at 1000 nM by Kinomescan method relative to control
[14] = molecular target: Serine/threonine-protein kinase 32B (Homo sapiens) (UniProt Q9NY57); assay: Binding affinity to wild-type human full length YANK2 (M1 to S414 residues) expressed in bacterial expression system assessed as remaining unbound target protein level at 1000 nM by Kinomescan method relative to control
Procedure, shortened: (§3)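 Profiled in a KINOMEscan binding panel with the inhibitor at a single concentration of 1 μM. Binding to each kinase was read out as percent of control, relative to a DMSO control. Strong binders were defined as those with a percent control value below 1.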

[15] = molecular target: Mitotic checkpoint serine/threonine-protein kinase BUB1 (Homo sapiens) (UniProt O43683); assay: Binding affinity to wild-type human partial length BUB1 (Q724 to K1085 residues) expressed in mammalian expression system assessed as remaining unbound target protein level at 1000 nM by Kinomescan method relative to control; procedure, shortened: as §3
[16] = molecular target: Serine/threonine-protein kinase 17A (Homo sapiens) (UniProt Q9UEE5); assay: Binding affinity to wild-type human partial length DRAK1 (R32 to E363 residues) expressed in bacterial expression system assessed as remaining unbound target protein level at 1000 nM by Kinomescan method relative to control
Sequence of Serine/threonine-protein kinase 17A (Homo sapiens) (Q9UEE5 whole entry, the tested form may be a part): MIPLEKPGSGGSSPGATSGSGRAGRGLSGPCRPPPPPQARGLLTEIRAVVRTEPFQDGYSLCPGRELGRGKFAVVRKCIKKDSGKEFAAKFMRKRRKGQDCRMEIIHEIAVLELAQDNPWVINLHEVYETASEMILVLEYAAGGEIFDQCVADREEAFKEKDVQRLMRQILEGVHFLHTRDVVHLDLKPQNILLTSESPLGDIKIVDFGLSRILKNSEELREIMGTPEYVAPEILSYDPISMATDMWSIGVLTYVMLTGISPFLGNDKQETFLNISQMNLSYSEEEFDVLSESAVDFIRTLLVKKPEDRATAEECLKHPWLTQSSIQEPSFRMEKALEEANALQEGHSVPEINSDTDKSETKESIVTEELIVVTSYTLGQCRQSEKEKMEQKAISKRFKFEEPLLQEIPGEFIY

[17] = molecular target: Protein-tyrosine kinase 6 (Homo sapiens) (UniProt Q13882); assay: Binding affinity to wild-type human partial length BRK (L166 to T451 residues) expressed in bacterial expression system assessed as remaining unbound target protein level at 1000 nM by Kinomescan method relative to control; procedure, shortened: as §1
Sequence of Protein-tyrosine kinase 6 (Homo sapiens) (Q13882 whole entry, looked up, the tested form may be a part): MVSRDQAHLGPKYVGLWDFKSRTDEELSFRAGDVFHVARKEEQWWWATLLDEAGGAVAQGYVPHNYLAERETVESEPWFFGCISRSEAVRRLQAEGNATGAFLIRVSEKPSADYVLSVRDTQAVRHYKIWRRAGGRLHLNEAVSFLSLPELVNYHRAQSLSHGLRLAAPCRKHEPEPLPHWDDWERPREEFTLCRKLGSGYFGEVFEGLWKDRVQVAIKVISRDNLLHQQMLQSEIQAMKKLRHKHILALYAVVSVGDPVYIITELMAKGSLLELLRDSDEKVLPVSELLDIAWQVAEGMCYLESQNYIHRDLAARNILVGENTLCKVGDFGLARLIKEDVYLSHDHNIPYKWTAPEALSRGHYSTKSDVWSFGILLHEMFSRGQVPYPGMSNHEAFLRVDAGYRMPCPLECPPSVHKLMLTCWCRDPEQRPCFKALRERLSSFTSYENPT

[18] = molecular target: Mitogen-activated protein kinase kinase kinase 14 (Homo sapiens) (UniProt Q99558); assay: Binding affinity to wild-type human partial length NIK (L318 to P947 residues) expressed in mammalian expression system assessed as remaining unbound target protein level at 1000 nM by Kinomescan method relative to control
[19] = molecular target: Calcium-dependent protein kinase 1 (Plasmodium falciparum) (UniProt P62344); assay: Binding affinity to wild-type Plasmodium falciparum full length CDPK1 (M1 to S524 residues) expressed in mammalian expression system assessed as remaining unbound target protein level at 1000 nM by Kinomescan method relative to control
Sequence of Calcium-dependent protein kinase 1 (Plasmodium falciparum) (P62344 2-524 limits assumed): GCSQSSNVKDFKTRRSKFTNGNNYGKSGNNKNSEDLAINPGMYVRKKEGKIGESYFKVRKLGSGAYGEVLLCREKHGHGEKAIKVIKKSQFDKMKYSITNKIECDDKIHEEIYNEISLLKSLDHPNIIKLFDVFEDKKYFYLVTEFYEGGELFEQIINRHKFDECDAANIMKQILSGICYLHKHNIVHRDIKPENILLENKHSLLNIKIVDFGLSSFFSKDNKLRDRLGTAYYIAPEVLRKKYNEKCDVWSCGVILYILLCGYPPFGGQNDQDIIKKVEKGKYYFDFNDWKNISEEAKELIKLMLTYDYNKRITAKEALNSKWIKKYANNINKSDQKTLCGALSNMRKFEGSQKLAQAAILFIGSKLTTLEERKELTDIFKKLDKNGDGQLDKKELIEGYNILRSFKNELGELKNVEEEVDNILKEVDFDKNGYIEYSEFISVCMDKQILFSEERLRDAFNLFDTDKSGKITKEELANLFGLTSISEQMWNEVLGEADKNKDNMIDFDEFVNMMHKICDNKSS
Procedure, shortened: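 KINOMEscan competitive binding profile at 1 μM inhibitor. Remaining target binding reported as percent of DMSO control.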

[20] = Apparent volume of distribution in Sprague-Dawley rat at 3 mg/kg, iv by LC-MS/MS analysis; format: ADME, organism-based; details: in vivo, read-out: Vz; procedure, shortened: as §2
[21] = molecular target: cAMP-dependent protein kinase catalytic subunit beta (Homo sapiens) (UniProt P22694); assay: Binding affinity to wild-type human full length PKAC-beta (M1 to F351 residues) expressed in bacterial expression system assessed as remaining unbound target protein level at 1000 nM by Kinomescan method relative to control; procedure, shortened: as §3

## COCCN[C@H]1CC[C@H](Nc2cc(-c3csc(NCC4(C#N)CCOCC4)n3)c(Cl)cn2)CC1
[1]
  Activity: 86%
[2]
  Activity: 94%
[3]
  Activity: 97%
[4]
  Activity: 87%
[5]
  Activity: 95%
[6]
  Vd: 18.2 L/kg
[7]
  Activity: 4.8%
[8]
  Tmax: 1.2 min
[9]
  Activity: 100%
[10]
  Activity: 91%
[11]
  Activity: 65%
[12]
  MRT last: 75 min
[13]
  Activity: 90%
[14]
  Activity: 100%
[15]
  Activity: 96%
[16]
  Activity: 100%
[17]
  Activity: 95%
[18]
  Activity: 100%
[19]
  Activity: 77%
[20]
  Vd: 44.5 L/kg
[21]
  Activity: 92%
